Measurements from ChEMBL document CHEMBL3120051, “Synthesis of novel 1,2-benzothiazine 1,1-dioxide-3-ethanone oxime N-aryl acetamide ether derivatives as potent anti-inflammatory agents and inhibitors of monocyte-to-macrophage transformation” (Eur J Med Chem, 2014).
Active and inactive are the calls of the source. No cut-off for these calls is given here.

Legend:
THP-1 [1] = assay: Antiinflammatory activity in human THP1 cells assessed as inhibition of PMA-induced TNF-alpha secretion incubated for 2 hrs prior to PMA challenge measured after 48 hrs by ELISA; format: functional, cell-based
How it was run: (§1)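 Seeded at 2×10^5/ml, THP-1 cells were pretreated 2 h with 5, 10 and 20 µM, then stimulated with 100 nM PMA. Supernatants were taken after 48 h and assayed by ELISA kit, read at 450 nm corrected at 570 nm, and quantified against standard curves (pg/ml). Percent inhibition was calculated versus control. IC50 is the predicted 50%-inhibition concentration, mean ± SD of three independent experiments.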

THP-1 [2] = assay: Antiinflammatory activity in human THP1 cells assessed as inhibition of PMA-induced MCP-1 secretion incubated for 2 hrs prior to PMA challenge measured after 72 hrs by ELISA; format: functional, cell-based
How it was run: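 THP-1 monocytes, 2×10^5/ml, received 5, 10 and 20 µM for 2 h before 100 nM PMA. Supernatant MCP-1 was measured by ELISA kit 72 h after PMA, with absorbance at 450 nm corrected at 570 nm and standard-curve quantitation. Percent inhibition is relative to control. IC50 is the predicted 50%-inhibition concentration, mean ± SD of three independent experiments.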

[3] = Cytotoxicity against human THP1 cells assessed as cell viability at 20 uM after 72 hrs by trypan blue dye exclusion assay; format: cell-based; settings: THP-1 cells, read-out: Activity
How it was run: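 THP-1 cells were seeded at 2×10^5 cells/ml in triplicate and exposed to 20 µM for 72 h. Cells were then harvested, resuspended in 0.4% trypan blue, and percent viable cells counted on an automated cell counter chamber.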

THP-1 [4] = assay: Antiinflammatory activity in human THP1 cells assessed as inhibition of PMA-induced IL-8 secretion incubated for 2 hrs prior to PMA challenge measured after 48 hrs by ELISA; format: functional, cell-based; how it was run: as §1
[5] = biological target: Matrix metalloproteinase-9 (Homo sapiens) (UniProt P14780); assay: Inhibition of MMP-9 in human THP1 cells assessed as inhibition of PMA-induced monocyte to macrophage transformation at 10 uM incubated for 2 hrs prior to PMA challenge measured after 48 hrs by gelation zymography; format: cell-based; settings: THP-1
How it was run: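 THP-1 monocytes were pretreated 2 h at 10 µM, then stimulated with 100 nM PMA for 48 h. Conditioned medium was run without reducing agent on 10% SDS-PAGE containing 0.1% gelatin. Gels were renatured 30 min in 0.25% Triton X-100 and developed overnight at room temperature in Tris/CaCl2/Brij 35 buffer.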

THP-1 [6] = assay: Antiinflammatory activity in human THP1 cells assessed as inhibition of PMA-induced LOX-1 expression at 10 uM incubated for 2 hrs prior to PMA challenge measured after 36 hrs by RT-PCR analysis; format: functional, cell-based
How it was run: (§2)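 THP-1 monocytes (ATCC; RPMI 1640, 10% FBS, 37 °C, 5% CO2) pretreated 2 h, then 100 nM PMA for 36 h. Total RNA extracted in TRIzol, cDNA made, and LOX-1 and CD-36 transcripts measured by RT-PCR with gene-specific primers; GAPDH served as loading control.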

THP-1 [7] = assay: Antiinflammatory activity in human THP1 cells assessed as inhibition of PMA-induced CD-36 expression at 10 uM incubated for 2 hrs prior to PMA challenge measured after 36 hrs by RT-PCR analysis; format: functional, cell-based; how it was run: as §2
THP-1 [8] = assay: Antiinflammatory activity in human THP1 cells assessed as inhibition of PMA-induced increase in cell adherence at 10 uM incubated for 2 hrs prior to PMA challenge measured after 48 hrs by light microscopy; format: functional, cell-based
How it was run: (§3)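 After 2 h pretreatment at 10 µM and 100 nM PMA for 48 h, THP-1 cultures had medium removed and were washed twice with warm DPBS. Phase-contrast light microscopy images were then used to assess adherence and monocyte/macrophage transformation.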

THP-1 [9] = assay: Antiinflammatory activity in human THP1 cells assessed as inhibition of PMA-induced increase in mitochondrial number at 10 uM incubated for 2 hrs prior to PMA challenge measured after 48 hrs by confocal microscopy; format: functional, cell-based
How it was run: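 Cells were treated in cover-glass-bottom dishes: 10 µM for 2 h, then 100 nM PMA. After 48 h they were stained 1 h with 200 nM MitoTracker CMXRos in HBSS and counterstained with DAPI. Confocal imaging used rhodamine and DAPI filters, with five fields of view, and gentle washes between steps.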

THP-1 [10] = assay: Antiinflammatory activity in human THP1 cells assessed as inhibition of PMA-induced increase in cell size at 10 uM incubated for 2 hrs prior to PMA challenge measured after 48 hrs by light microscopy; format: functional, cell-based; how it was run: as §3

Matrix metalloproteinase-9 (Homo sapiens), sequence (P14780 whole entry): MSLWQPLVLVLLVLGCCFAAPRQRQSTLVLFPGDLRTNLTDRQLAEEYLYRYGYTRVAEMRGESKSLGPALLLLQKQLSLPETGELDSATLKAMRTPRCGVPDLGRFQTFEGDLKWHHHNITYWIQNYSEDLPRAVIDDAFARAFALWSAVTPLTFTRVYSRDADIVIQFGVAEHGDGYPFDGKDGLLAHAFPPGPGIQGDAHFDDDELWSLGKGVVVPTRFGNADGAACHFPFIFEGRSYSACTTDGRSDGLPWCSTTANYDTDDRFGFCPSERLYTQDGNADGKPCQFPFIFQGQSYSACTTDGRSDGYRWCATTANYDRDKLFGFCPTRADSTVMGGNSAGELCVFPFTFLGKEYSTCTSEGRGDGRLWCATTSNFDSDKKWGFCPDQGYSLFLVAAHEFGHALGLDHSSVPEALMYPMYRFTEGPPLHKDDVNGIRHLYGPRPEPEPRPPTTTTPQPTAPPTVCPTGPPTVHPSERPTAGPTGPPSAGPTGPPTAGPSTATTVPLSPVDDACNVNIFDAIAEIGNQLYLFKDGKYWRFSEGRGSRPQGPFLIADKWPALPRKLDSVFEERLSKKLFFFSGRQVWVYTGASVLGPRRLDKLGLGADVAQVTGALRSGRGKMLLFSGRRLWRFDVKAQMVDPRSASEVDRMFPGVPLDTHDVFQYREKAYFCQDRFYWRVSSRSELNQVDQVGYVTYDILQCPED

| Structure (SMILES) | IC50 (THP-1 [1]) | IC50 (THP-1 [2]) | viability at 72 h, 20 µM [3] | IC50 (THP-1 [4]) | inhibition [5] | inhibition (THP-1 [6]) | inhibition (THP-1 [7]) | inhibition (THP-1 [8]) | inhibition (THP-1 [9]) | inhibition (THP-1 [10]) |
| --- | --- | --- | --- | --- | --- | --- | --- | --- | --- | --- |
| CCOC1=C(/C(C)=N/OCC(=O)Nc2ccc(F)c(Cl)c2)N(C)S(=O)(=O)c2ccccc21 | > 20 µM | > 20 µM | 97.5% | > 20 µM | – | – | – | – | – | – |
| COc1cccc(NC(=O)CO/N=C(\C)C2=C(O)c3ccccc3S(=O)(=O)N2C)c1 | > 20 µM | > 20 µM | 92.5% | > 20 µM | – | – | – | – | – | – |
| C/C(=N\OCC(=O)Nc1ccc(Cl)c(C(F)(F)F)c1)C1=C(O)c2ccccc2S(=O)(=O)N1C | 6 µM | 2.5 µM | 91.2% | > 20 µM | 75% | Active | Active | Active | Active | Active |
| C/C(=N\OCC(=O)Nc1c(F)cccc1F)C1=C(O)c2ccccc2S(=O)(=O)N1C | > 20 µM | > 20 µM | 92.2% | > 20 µM | – | – | – | – | – | – |
| C/C(=N\OCC(=O)Nc1ccc(C(F)(F)F)cc1)C1=C(O)c2ccccc2S(=O)(=O)N1C | 12.1 µM | 4 µM | 93% | > 20 µM | Active | Active | Active | Active | Active | Active |
| CCOC1=C(/C(C)=N/OCC(=O)Nc2ccc(Cl)c(C(F)(F)F)c2)N(C)S(=O)(=O)c2ccccc21 | > 20 µM | > 20 µM | 90.2% | > 20 µM | – | – | – | – | – | – |
| C/C(=N\OCC(=O)Nc1ccc(F)c(Cl)c1)C1=C(O)c2ccccc2S(=O)(=O)N1C | > 20 µM | > 20 µM | 95.1% | > 20 µM | – | – | – | – | – | – |
| CCOC1=C(/C(C)=N/OCC(=O)Nc2ccc(OC)cc2)N(C)S(=O)(=O)c2ccccc21 | > 20 µM | > 20 µM | 94.2% | > 20 µM | – | – | – | – | – | – |
| C/C(=N\OCC(=O)Nc1cccc(F)c1)C1=C(O)c2ccccc2S(=O)(=O)N1C | > 20 µM | 9.4 µM | 95.5% | > 20 µM | – | – | – | – | – | – |
| CCOC1=C(/C(C)=N/OCC(=O)Nc2ccc(C(F)(F)F)cc2)N(C)S(=O)(=O)c2ccccc21 | > 20 µM | 5.7 µM | 93% | 16.7 µM | – | – | – | – | – | – |
| CCc1ccc(CCOc2ccc(CC3SC(=O)NC3=O)cc2)nc1 (stereo not drawn) [PIOGLITAZONE] | – | 18.6 µM | – | – | – | – | – | – | – | – |
| CCOC1=C(/C(C)=N/OCC(=O)Nc2cccc(OC)c2)N(C)S(=O)(=O)c2ccccc21 | > 20 µM | > 20 µM | 96.2% | > 20 µM | – | – | – | – | – | – |
| CCOC1=C(/C(C)=N/OCC(=O)Nc2cccc(F)c2)N(C)S(=O)(=O)c2ccccc21 | > 20 µM | > 20 µM | 92% | > 20 µM | – | – | – | – | – | – |
| C/C(=N\OCC(=O)Nc1ccccc1)C1=C(O)c2ccccc2S(=O)(=O)N1C | > 20 µM | > 20 µM | 94.1% | > 20 µM | – | – | – | – | – | – |
| CCOC1=C(/C(C)=N/OCC(=O)Nc2ccccc2)N(C)S(=O)(=O)c2ccccc21 | > 20 µM | > 20 µM | 93% | > 20 µM | – | – | – | – | – | – |
| CCOC1=C(/C(C)=N/OCC(=O)Nc2c(F)cccc2F)N(C)S(=O)(=O)c2ccccc21 | > 20 µM | > 20 µM | 92.3% | > 20 µM | – | – | – | – | – | – |
| CN1C(C(=O)Nc2ccccn2)=C(O)c2ccccc2S1(=O)=O [PIROXICAM] | > 20 µM | – | – | – | – | – | – | – | – | – |
| COc1ccc(NC(=O)CO/N=C(\C)C2=C(O)c3ccccc3S(=O)(=O)N2C)cc1 | > 20 µM | > 20 µM | 97.5% | > 20 µM | – | – | – | – | – | – |
